From ChEMBL document CHEMBL5303300, “EUbOPEN Chemogenomics Library - Multiplex” (2023)
Values joined by “and” are separate entries in the source; they are usually repeats but may differ in a detail not shown here. Equal entries are not always repeated.

Test system: Fibroblast
Assay: Multiplex assay against human fibroblast
Format: toxicity, cell-based
Conditions: number of replicates 2
In short: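 Values for tubulin, mitochondrial-mass and membrane-permeability phenotypes are per cents of cells with healthy nuclei. These cells were identified by CellPathfinder machine-learning gating of live cells that had been stained at seeding with Hoechst33342, BioTracker Green Microtubule Cytoskeleton Dye, MitoTracker Red and Annexin V Alexa Fluor 680 and imaged on a CQ1 microscope at 37°C and 5% CO2 after compound addition. The gating first set Hoechst high-intensity objects apart from normal cells, then split normal cells into healthy, pyknosed or fragmented nuclei, and pyknosed cells into mitotic or apoptotic.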

[1] = 12 h, 1 µM, compound concentration 1 uM
[2] = 12 h, 10 µM, compound concentration 10 uM
[3] = 24 h, 1 µM, compound concentration 1 uM
[4] = 24 h, 10 µM, compound concentration 10 uM
[5] = 48 h, 1 µM, compound concentration 1 uM
[6] = 48 h, 10 µM, compound concentration 10 uM

**Q.** What does the source list for `COc1cc(OC)cc(C(=O)NNC(=O)Nc2cccc3ccccc23)c1`?
**A.** Population Apoptotic (%) [1]: 32% and 47%; Population Fragmented Nuclei (%) [1]: 6% and 18%; Population Healthy Nuclei (%) [1]: 77% and 72%; Population Hoechst High Intensity Objects (%) [1]: 0%; Population Membrane Permeable-Phenotype (%) [1]: 3%; Population Mitochondria Different-Phenotype (%) [1]: 0% and 1%; Population Mitotic Cells (%) [1]: 67% and 52%; Population Normal (%) [1]: 100%; Population Pyknosed Nuclei (%) [1]: 15% and 8%; Population Tubulin-Different-Phenotype (%) [1]: 10% and 5%; Total Cell Count [1]: 196 and 216; Population Apoptotic (%) [2]: 34% and 37%; Population Fragmented Nuclei (%) [2]: 9% and 7%; Population Healthy Nuclei (%) [2]: 70% and 85%; Population Hoechst High Intensity Objects (%) [2]: 0%; Population Membrane Permeable-Phenotype (%) [2]: 3% and 2%; Population Mitochondria Different-Phenotype (%) [2]: 1% and 0%; Population Mitotic Cells (%) [2]: 65% and 62%; Population Normal (%) [2]: 100%; Population Pyknosed Nuclei (%) [2]: 20% and 7%; Population Tubulin-Different-Phenotype (%) [2]: 12% and 6%; Total Cell Count [2]: 159 and 228; Population Apoptotic (%) [3]: 41% and 50%; Population Healthy Nuclei (%) [3]: 87% and 76%; Population Hoechst High Intensity Objects (%) [3]: 0%; Population Membrane Permeable-Phenotype (%) [3]: 3% and 1%; Population Mitochondria Different-Phenotype (%) [3]: 2% and 0%; Population Mitotic Cells (%) [3]: 58% and 50%; Population Normal (%) [3]: 100%; Population Pyknosed Nuclei (%) [3]: 8% and 6%; Population Tubulin-Different-Phenotype (%) [3]: 11% and 3%; Total Cell Count [3]: 199 and 203; Population Apoptotic (%) [4]: 38% and 25%; Population Fragmented Nuclei (%) [4]: 10%; Population Healthy Nuclei (%) [4]: 77% and 85%; Population Hoechst High Intensity Objects (%) [4]: 0%; Population Membrane Permeable-Phenotype (%) [4]: 3% and 0%; Population Mitochondria Different-Phenotype (%) [4]: 2% and 0%; Population Mitotic Cells (%) [4]: 61% and 75%; Population Normal (%) [4]: 100% and 99%; Population Pyknosed Nuclei (%) [4]: 11% and 3%; Total Cell Count [4]: 155 and 236; Population Apoptotic (%) [5]: 62% and 56%; Population Fragmented Nuclei (%) [5]: 7% and 15%; Population Healthy Nuclei (%) [5]: 88% and 78%; Population Hoechst High Intensity Objects (%) [5]: 0%; Population Membrane Permeable-Phenotype (%) [5]: 1% and 2%; Population Mitochondria Different-Phenotype (%) [5]: 0%; Population Mitotic Cells (%) [5]: 37% and 43%; Population Normal (%) [5]: 100%; Population Pyknosed Nuclei (%) [5]: 3% and 6%; Population Tubulin-Different-Phenotype (%) [5]: 5% and 1%; Total Cell Count [5]: 213 and 238; Population Apoptotic (%) [6]: 66% and 70%; Population Fragmented Nuclei (%) [6]: 12% and 9%; Population Healthy Nuclei (%) [6]: 82% and 86%; Population Hoechst High Intensity Objects (%) [6]: 0%; Population Membrane Permeable-Phenotype (%) [6]: 5% and 0%; Population Mitochondria Different-Phenotype (%) [6]: 0%; Population Mitotic Cells (%) [6]: 33% and 30%; Population Normal (%) [6]: 99%; Population Pyknosed Nuclei (%) [6]: 5% and 4%; Population Tubulin-Different-Phenotype (%) [6]: 8% and 1%; Total Cell Count [6]: 165 and 243
